# Screening data as filed in PubChem.
# Rows were chosen to be rich in hits. Some 4.9% of all compounds tested hit in one or more screens of this group.
# STAT1 activator: increases IFN-gamma driven STAT1 reporter signal; NIH 3T3 STAT1-luciferase reporter, luminescence; 100% = IFN-gamma alone, no compound; activation (% of control), % at 5.5 µM; 200,000 compounds, 2.6% hits; AID 932;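 active = activation above the screen-wide mean activation plus 3 SD, cut at about 130% in these data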
# STAT3 activator: STAT3 signaling activation; U3A cells, IL-6 STAT3-luciferase reporter, luminescence; 100% = signal with IL-6 EC80 alone; 190,000 compounds, 0.91% hits; activation (% of control), % at 5.6 µM;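 active = activation above the screen-wide mean of compound activation plus 3 SD, cut at about 130% in these data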
#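 Test system: Human STAT1-deficient U3A cells with stable STAT3-luciferase reporter | Also added: Interleukin-6, 33 ng/mL | Timing: Compound pre-incubation 1 h before IL-6, then 6 h stimulation at 37 °C | Technique: Luciferase reporter luminescence | Read-out: Percent of IL-6-only median luminescence | Benchmarks: IL-6-only wells as 100% reference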
# NF-kB expr up: compounds increasing NF-kB expression in human neuronal cells. NF-kB reporter expression; hits give high values. 190,000 compounds, 1.6% hits. fold change at 12.5 µM. AID 1239; in the data active = fold change above about 3.3
# STAT1 blocker: reduces IFN-gamma driven STAT1 reporter signal | NIH 3T3 STAT1-luciferase reporter, luminescence | inhibition, % at 5.5 µM | 200,000 compounds, 0.35% hits;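 active = inhibition above a set limit, the mean inhibition across all tested compounds plus 3 SD, cut at about 34% in these data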
# APP 5'UTR act: activates APP 5'UTR luciferase reporter; activation, % at 2 µM; 190,000 compounds, 1% hits; SH-SY5Y APP 5'UTR luciferase reporter, luminescence; zero percent = DMSO vehicle wells; AID 1276;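 active = activation above a set limit, based on mean plus 3 SD of controls, cut at about 140% in these data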
# STAT3 inh: STAT3 signaling inhibition; U3A cells, IL-6 STAT3-luciferase reporter, luminescence; host cell line lacks STAT1; inhibition, % at 5.5 µM; 190,000 compounds, 0.89% hits;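 active = inhibition above the mean inhibition across all screened compounds plus 3 SD, cut at about 44% in these data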
# Hits are given with their value; . = inactive; / = not tested or not shown.
SMILES,STAT1 activator,STAT3 activator,NF-kB expr up,STAT1 blocker,APP 5'UTR act,STAT3 inh
CCC(=O)Nc1cccc2cccnc12,.,.,.,.,.,.
Cc1ccc(NC(=O)N2CCN(Cc3ccc4c(c3)OCO4)CC2)cc1,.,.,.,.,.,.
O=C1/C(=C\c2ccc3ccccc3c2)CCCc2ccccc21,.,.,4.83,.,.,.
CCN(CC)C(=O)CSc1nc(-c2ccccc2)cc(=O)[nH]1,.,.,.,.,.,.
CCN(CC)c1ccc(C(=O)Nc2cccc(F)c2)cc1,.,.,8.4,.,181,.
Cc1cc(NC(=O)/C=C/c2ccccc2)c(C(C)C)cc1O,.,.,.,.,.,.
C=CCn1c(SCC(=O)NC2CCCCC2)nc2ccccc2c1=O,.,.,.,.,.,.
C/C(=N/NC(=O)c1ccccc1)C(=O)O,132.4,.,.,.,.,.
COc1ccc(CNc2nc3nc(C)cc(C)n3n2)cc1,.,.,.,.,.,.
COc1cc(/C=N/N=C(\N)c2nonc2N)ccc1O,129.8,.,.,.,.,.
N#C/C(=C\c1cn(Cc2ccccc2F)c2ccccc12)C(=O)NCc1ccco1,.,.,.,.,.,.
CC(=O)Nc1cccc(-c2csc(Nc3ccccn3)n2)c1,143,.,5.4,.,184,.
Cc1ccc(-c2nc(-c3ccccn3)no2)cc1,.,.,.,90,.,107
CN(C)S(=O)(=O)c1cccc(NC(=O)Cn2cc(C(F)(F)F)cc(Cl)c2=O)c1,.,.,.,.,.,.
COc1ccc(OCc2cccc(C(=O)Nn3cc([N+](=O)[O-])cn3)c2)cc1,.,.,7.4,88,.,49
CCOC(=O)c1c(C)nc(-c2ccccc2)nc1N,148.1,151.7,3.97,.,.,.
O=C(Nc1nccs1)c1cncc(Br)c1,142.9,.,.,.,.,.
Cc1ccccc1N=CC1=C(O)c2ccccc2C1=O,.,.,.,80.3,140.3,99.2
CC(=O)Nc1ccc(S(=O)(=O)Oc2cccc(N3C(=O)C4CC=CCC4C3=O)c2)cc1 (stereo not given),.,.,.,.,.,.
CCCCN(CCCC)c1nc2ccccc2nc1NS(=O)(=O)c1ccc(NC(C)=O)cc1,.,.,.,.,.,.
O=[N+]([O-])c1cc(CN2CCCC2)ccc1Sc1ccc(Cl)cc1,.,.,.,.,.,.
CCCCOC(=O)c1ccc(NC(=O)C(=O)NCc2ccco2)cc1,.,.,.,.,.,.
Cc1cc(-c2nc3ncccc3o2)ccc1NC(=S)NC(=O)C(C)C,.,.,.,.,.,.
O=C(Cc1ccc(Cl)cc1)Nc1ccc(S(=O)(=O)Nc2cnc3ccccc3n2)cc1,.,.,.,.,.,.
CC1Cc2ccccc2N1C(=O)CSc1ncc(-c2ccc(F)cc2)n1C (stereo not given),133.1,.,.,.,.,.
SMILES,STAT1 activator,STAT3 activator,NF-kB expr up,STAT1 blocker,APP 5'UTR act,STAT3 inh
Cc1cccc(C(=O)N/N=C/c2ccccn2)c1,136,.,.,.,.,.
c1ccc(-c2ccc(-c3nc(-c4ccccn4)no3)cc2)cc1,.,.,.,92,.,109
Cc1ccc(NC(=S)c2nc3ccccc3s2)cc1,133.7,.,.,.,167.7,.
O=C(CSc1ncnc2ccccc12)c1ccco1,132.4,.,5.58,.,146.1,.
CCOC(=O)CC(N)c1cccc([N+](=O)[O-])c1 (stereo not given),.,.,.,.,.,.
Nc1cccc(-c2nc3ccccc3s2)c1,147,.,5.9,.,.,.
CC(C)(CNC(=O)COc1ccccc1Cc1ccccc1)N1CCOCC1,.,.,.,.,.,.
C/C(=N\NC(=O)c1cccs1)c1cccnc1,.,.,.,.,.,.
COc1ccc(/C=C/C(=O)Nc2cccc(C(C)=O)c2)cc1,130,.,.,.,.,.
CNC(=O)COC(=O)c1cc(-c2ccccc2)nn1-c1ccccc1,.,.,.,.,.,.
CCc1ccc(N2C(=O)C3C4CCC(C4=C(C)C)C3C2=O)cc1 (stereo not given),.,.,.,.,.,.
COC(=O)c1ccc2nc(-c3cccc(N)c3)cn2c1,.,.,.,60.0,.,74.5
CN1CCN(NC(=O)CN2C(=O)/C(=C/c3c(Cl)cccc3Cl)SC2=S)CC1,.,135,.,.,.,.
COc1cccc(S(=O)(=O)Nc2ccc(C(=O)Nc3ccncc3)cc2)c1,.,.,.,.,.,.
c1ccc(Cc2cc(-c3ccccc3)on2)cc1,132.2,.,.,.,.,.
Cc1ccccc1NCc1ccccc1O,.,.,.,.,.,.
Cn1c(SCC(=O)Nc2ccc(NC(=O)c3cccs3)cc2)nnc1-c1ccncc1,.,.,.,.,.,.
COc1ccc(NC(=O)c2ccc(-c3ccccc3Cl)o2)cc1,130,.,.,.,.,.
Nc1ccc(OCc2ccco2)cc1,.,.,.,.,.,.
O=C(NCc1cccnc1)C(=O)Nc1nc2ccccc2s1,138.9,.,.,.,.,.
[O-]/[N+](=C/c1ccc(F)cc1)c1ccc(Cl)cc1,.,.,3.98,.,.,.
COc1cccc(C(=O)Nc2nc3c(s2)CN(C)CC3)c1,.,.,.,.,.,.
CC(=O)c1sc(Nc2cccc(C)c2)nc1C,.,.,.,.,.,.
CCOc1cc(C2c3c(n[nH]c3C)C(=O)N2c2ccc(C)cc2)ccc1O (stereo not given),.,.,.,.,.,.
COc1ccc(N=Nc2[nH]c3ccc(C)cc3c2O)cc1,.,.,.,.,.,.
SMILES,STAT1 activator,STAT3 activator,NF-kB expr up,STAT1 blocker,APP 5'UTR act,STAT3 inh
CCOC(=O)N1CCN(C(=O)c2ccc(NC(C)=O)cc2)CC1,.,.,.,.,.,.
COc1ccc(CC(=O)NC(C)c2nnc(SCC(=O)Nc3cc(C)ccc3OC)n2C)cc1 (stereo not given),.,.,.,.,.,.
O=c1oc2ccccc2cc1-c1cn2cccnc2n1,140.1,.,.,.,.,.
O=C(Nc1ccc([N+](=O)[O-])cc1)Nc1ccc(OC(F)F)c(Cl)c1,.,.,.,.,.,.
O=C(Nc1cccc(-c2nc3ccccc3s2)c1)c1cccs1,139.7,.,.,.,.,.
Nc1ccccc1SCC(=O)N1CCc2ccccc21,.,.,.,.,.,.
CC(=O)Nc1c(O)nc(SCC(=O)Nc2nnc(SCc3ccccc3)s2)[nH]c1=O,.,.,.,.,.,.
CC(C)C(=O)Nc1ccc(NC(=O)c2cccnc2)cn1,.,.,.,.,.,.
O=C(Nc1nc2c(s1)CCCC2)c1cccnc1,139,.,4,.,.,.
CC(=O)Nc1ccc2nc(C3CC3)n(Cc3ccc(Cl)cc3)c(=O)c2c1,146.5,.,.,.,.,.
